In brackets after ≈: the same amount, converted by molar mass. Residues, ends and D or L forms follow the SMILES beside them. *: point of attachment. X2 = O=C(c1cc(-c2nc3ccc([N+](=O)[O-])cc3[nH]2)ccc1O)*
Experiments:
[1] = test system: Bacillus subtilis; test: Antibacterial activity against Bacillus subtilis NCIM 2063 after 18 hrs by disc diffusion method; format: functional
Procedure, shortened: (§1)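 Modified Kirby-Bauer disc diffusion. Plates inoculated with spore suspension (about 6 × 10⁴ spores mL^-1). Sterile 6 mm paper discs carried test samples at 10 mg mL^-1; ciprofloxacin disc as reference, DMF disc as negative control. Plates held 18 h at 37 °C. Inhibition zone diameters (mm) averaged over triplicate sets.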

[2] = test system: Trichophyton benhamiae; test: Antifungal activity against Trichophyton mentagrophytes MUCC 665 after 48 hrs by tube dilution method; format: functional, Arthroderma benhamiae
Procedure, shortened: (§2)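 Tube dilution MIC as for bacteria (seven concentrations, 200–3.1 […]), with DMSO in place of DMF. Tubes inoculated with fungal culture and incubated 48 h at 37 °C. MIC read from presence or absence of growth.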

[3] = test system: Bacillus subtilis; test: Antibacterial activity against Bacillus subtilis NCIM 2063 after 18 hrs by tube dilution method; format: functional; details: NCIM 2063, 18 h
Procedure, shortened: (§3)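 Tube dilution MIC. Stock diluted in sterile broth to seven concentrations from 200 to 3.1 […]. Each tube inoculated with one loopful of test bacterium and incubated 18 h at 37 °C. MIC read from presence or absence of growth.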

[4] = test system: Microsporum audouinii; test: Antifungal activity against Microsporum audouinii MUCC 545 after 48 hrs by disc diffusion method; format: functional
Procedure, shortened: (§4)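 Agar well diffusion on plates inoculated with spore suspension in normal saline from cultures on Sabouraud's broth. Wells punched and loaded with test samples or griseofulvin at 10 mg mL^-1, with DMSO as negative control. Incubated 48 h at 37 °C.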

[5] = Growth inhibition of DLA cells at 500 ug/mL after 3 hrs; format: functional; details: Mus musculus
Procedure, shortened: (§5)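 DLA and EAC cells passaged intraperitoneally in albino mice, harvested after 15–20 days and adjusted to 1 × 10⁶ cells/mL. Dilutions in Dulbecco's medium (500–31.25, some down to 3.91 µg/mL; 5-FU reference) mixed 1:1 with cells and held 3 h at 37 °C. Trypan blue exclusion gave % growth inhibition; CTC50 by graphical extrapolation.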

[6] = Growth inhibition of EAC cells after 3 hrs; format: functional; details: Mus musculus, Ehrlich; procedure, shortened: as §5
[7] = test system: Escherichia coli; test: Antibacterial activity against Escherichia coli NCIM 2065 after 18 hrs by tube dilution method; format: functional; details: NCIM 2065, 18 h
[8] = test system: Pontoscolex corethrurus; test: Anthelmintic activity against Pontoscolex corethrurus ICARBC 408 assessed as mean paralyzing time; format: functional
Procedure, shortened: (§6)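 Earthworms exposed to test suspensions at 2 mg mL^-1 (0.2% w/v), made by triturating compound with Tween 80 (0.5%) and distilled water, then mechanically stirred 30 min. Mebendazole suspension prepared alike as reference. Paralysis and death times recorded; death confirmed by no movement in 50 °C water. Means from triplicate sets.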

[9] = Growth inhibition of DLA cells at 250 ug/mL after 3 hrs; format: functional; details: Mus musculus; procedure, shortened: as §5
[10] = test system: Staphylococcus aureus; test: Antibacterial activity against Staphylococcus aureus NCIM 2079 after 18 hrs by disc diffusion method; format: functional; procedure, shortened: as §1
[11] = test system: Pseudomonas aeruginosa; test: Antibacterial activity against Pseudomonas aeruginosa NCIM 2034 after 18 hrs by tube dilution method; format: functional; details: NCIM 2034, 18 h; procedure, shortened: as §3
[12] = Growth inhibition of DLA cells at 125 ug/mL after 3 hrs; format: functional; details: Mus musculus; procedure, shortened: as §5
[13] = Growth inhibition of EAC cells at 62.5 ug/mL after 3 hrs; format: functional; details: Mus musculus, Ehrlich; procedure, shortened: as §5
[14] = test system: Trichophyton benhamiae; test: Antifungal activity against Trichophyton mentagrophytes MUCC 665 after 48 hrs by disc diffusion method; format: functional, Arthroderma benhamiae; procedure, shortened: as §4
[15] = test system: Aspergillus niger; test: Antifungal activity against Aspergillus niger MUCC 177 after 48 hrs by disc diffusion method; format: functional; procedure, shortened: as §4
[16] = Anthelmintic activity against Megascoplex konkanensis ICARBC 211 assessed as mean paralyzing time; format: functional; procedure, shortened: as §6
[17] = test system: Pseudomonas aeruginosa; test: Antibacterial activity against Pseudomonas aeruginosa NCIM 2034 after 18 hrs by disc diffusion method; format: functional; procedure, shortened: as §1
[18] = Anthelmintic activity against Megascoplex konkanensis ICARBC 211 assessed as mean death time; format: functional; procedure, shortened: as §6
[19] = test system: Eudrilus; test: Anthelmintic activity against Eudrilus sp. assessed as mean paralyzing time; format: functional; procedure, shortened: as §6
[20] = Growth inhibition of DLA cells after 3 hrs; format: functional; details: Mus musculus; procedure, shortened: as §5
[21] = Growth inhibition of DLA cells at 62.5 ug/mL after 3 hrs; format: functional; details: Mus musculus; procedure, shortened: as §5
[22] = test system: Eudrilus; test: Anthelmintic activity against Eudrilus sp. assessed as mean death time; format: functional
Procedure, shortened: (§7)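 Earthworms exposed to test suspensions at 2 mg mL−1, prepared by triturating compound with Tween 80 (0.5%) and distilled water, stirring 30 min, then diluting to 0.2% w/v. Mebendazole suspension was made the same way. Death was confirmed by moving worms into 50 °C warm water and looking for movement. Mean death time (min) taken from triplicate sets.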

[23] = Growth inhibition of EAC cells at 31.25 ug/mL after 3 hrs; format: functional; details: Mus musculus, Ehrlich; procedure, shortened: as §5
[24] = test system: Pontoscolex corethrurus; test: Anthelmintic activity against Pontoscolex corethrurus ICARBC 408 assessed as mean death time; format: functional; procedure, shortened: as §7
[25] = Growth inhibition of DLA cells at 31.25 ug/mL after 3 hrs; format: functional; details: Mus musculus; procedure, shortened: as §5
[26] = Growth inhibition of EAC cells at 500 ug/mL after 3 hrs; format: functional; details: Mus musculus, Ehrlich; procedure, shortened: as §5
[27] = Growth inhibition of EAC cells at 125 ug/mL after 3 hrs; format: functional; details: Mus musculus, Ehrlich; procedure, shortened: as §5
[28] = Growth inhibition of EAC cells at 250 ug/mL after 3 hrs; format: functional; details: Mus musculus, Ehrlich; procedure, shortened: as §5
[29] = test system: Microsporum audouinii; test: Antifungal activity against Microsporum audouinii MUCC 545 after 48 hrs by tube dilution method; format: functional; procedure, shortened: as §2
[30] = test system: Candida albicans; test: Antifungal activity against Candida albicans MUCC 29 after 48 hrs by disc diffusion method; format: functional; procedure, shortened: as §4
[31] = test system: Escherichia coli; test: Antibacterial activity against Escherichia coli NCIM 2065 after 18 hrs by disc diffusion method; format: functional; procedure, shortened: as §1
[32] = test system: Staphylococcus aureus; test: Antibacterial activity against Staphylococcus aureus NCIM 2079 after 18 hrs by tube dilution method; format: functional; details: NCIM 2079, 18 h; procedure, shortened: as §3
[33] = test system: Candida albicans; test: Antifungal activity against Candida albicans MUCC 29 after 48 hrs by tube dilution method; format: functional; procedure, shortened: as §2

Compound	inhibition zone (IZ) [1] [mm]	MIC [2] [µg/mL]	MIC [3] [µg/mL]	inhibition zone (IZ) [4] [mm]	inhibition at 500 µg/mL [5] [%]	CC50 [6] [µM]	MIC [7] [µg/mL]	Time [8] [min]	inhibition at 250 µg/mL [9] [%]	inhibition zone (IZ) [10] [mm]	MIC [11] [µg/mL]	inhibition at 125 µg/mL [12] [%]	inhibition at 62.5 µg/mL [13] [%]	inhibition zone (IZ) [14] [mm]	inhibition zone (IZ) [15] [mm]	TIME [16] [h]	inhibition zone (IZ) [17] [mm]	TIME [18] [h]	Time [19] [min]	CC50 [20] [µM]	also measured
Cc1cc2nc(-c3ccc(C(=O)N[C@@H](Cc4cnc[nH]4)C(=O)N[C@@H](Cc4ccc(O)cc4)C(=O)O)cc3)[nH]c2cc1C	13	6 (≈ 10.6 µM)	6 (≈ 10.6 µM)	10	26.3	> 883	25 (≈ 44.1 µM)	17.47	18.4	11	12.5 (≈ 22.1 µM)	21	3.57	16	17	0.226	23	0.37	13.44	> 883	inhibition at 62.5 µg/mL [21]: 10.5%; Time [22]: 23.08 min; inhibition at 31.25 µg/mL [23]: 3.57%; Time [24]: 29.02 min; inhibition at 31.25 µg/mL [25]: 13.2%; inhibition at 500 µg/mL [26]: 10.7%; inhibition at 125 µg/mL [27]: 7.14%; inhibition at 250 µg/mL [28]: 7.14%; MIC [29]: 25 µg/mL (≈ 44.1 µM); inhibition zone (IZ) [30]: 17 mm; inhibition zone (IZ) [31]: 17 mm; MIC [32]: 12.5 µg/mL (≈ 22.1 µM); MIC [33]: 12.5 µg/mL (≈ 22.1 µM)
COC(=O)CNC(=O)[C@H](CC(C)C)NC(=O)[C@@H]1CCCN1C(=O)[C@H](Cc1cnc[nH]1)NC(=O)c1cc(-c2nc3ccc([N+](=O)[O-])cc3[nH]2)ccc1O (X2-HPLG-OMe)	14	6 (≈ 8.36 µM)	6 (≈ 8.36 µM)	12	39.5	> 697	12.5 (≈ 17.4 µM)	13.76	31.6	10	6 (≈ 8.36 µM)	23.7	7.14	15	17	0.188	24	0.334	11.23	> 697	inhibition at 62.5 µg/mL [21]: 15.8%; Time [22]: 20.33 min; inhibition at 31.25 µg/mL [23]: 3.57%; Time [24]: 21.72 min; inhibition at 31.25 µg/mL [25]: 28.7%; inhibition at 500 µg/mL [26]: 28.7%; inhibition at 125 µg/mL [27]: 10.7%; inhibition at 250 µg/mL [28]: 21.4%; MIC [29]: 6 µg/mL (≈ 8.36 µM); inhibition zone (IZ) [30]: 20 mm; inhibition zone (IZ) [31]: 14 mm; MIC [32]: 12.5 µg/mL (≈ 17.4 µM); MIC [33]: 6 µg/mL (≈ 8.36 µM)
